Active and inactive are the calls of the source. No cut-off for these calls is given here.

Assay type in all cases: functional, cell-based
Settings in all cases: time <= 14.0 day

One assay relates to U-266. As to the kind of experiment: Antiproliferative activity against human […] cells treated upto 14 days with replacement of fresh medium containing drug every 3 to 4 days by cell counting kit-8 method. The gist of the method: (§1)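 Screen of histone methylation modifier inhibitors in 6-well plates at 3 × 10^4 to 1 × 10^5 cells/well. Drug at 1 μM or DMSO for up to 14 days, with medium and drug refreshed every 3-4 days. CCK-8 read on days 3-4 and 11-14. Values normalized to DMSO; mean of 5 replications ± SEM; unpaired two-sided t-test.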
Background: Formazan colour is commonly taken as a measure of viable cells.

The subject of another assay is RPMI-8226. As to the kind of experiment: Antiproliferative activity against human RPMI-8226 cells treated upto 14 days with replacement of fresh medium containing drug every 3 to 4 days by cell counting kit-8 method. In a few lines: as §1
The next assay concerns KMS-12-PE. In words: Antiproliferative activity against human KMS-12-PE cells treated upto 14 days with replacement of fresh medium containing drug every 3 to 4 days by cell counting kit-8 method. The gist of the method:
as §1

Another assay concerns MM1.S. In words: Antiproliferative activity against human MM1.S cells treated upto 14 days with replacement of fresh medium containing drug every 3 to 4 days by cell counting kit-8 method. The gist of the method: (§2)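 Screen of histone methylation modifier inhibitors: myeloma cells seeded at 3 × 10^4 to 1 × 10^5 cells/well, exposed to 1 μM inhibitor or DMSO for up to 14 days. Viability read by CCK-8 absorbance at early (days 3-4) and late (days 11-14) time points, normalized to DMSO; means of 5 replications, SEM, unpaired two-sided t-test.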

The test system of another assay is KMS-12-BM. In words: Antiproliferative activity against human KMS-12-BM cells treated upto 14 days with replacement of fresh medium containing drug every 3 to 4 days by cell counting kit-8 method. The gist of the method:
as §2

`O=C(O)c1ccc(CN2CCC(CN[C@@H]3C[C@H]3c3ccccc3)CC2)cc1`: the outcome in the assay on U-266 and in the assay on RPMI-8226 was inactive.

As to `CC[C@H](C)n1cc(C)c2c(C(=O)NCc3c(C)cc(C)[nH]c3=O)cc(-c3ccc(N4CCNCC4)nc3)cc21`, the outcome with KMS-12-PE was inactive. Still for that read-out and setting: under `COc1cc2c(NC3CCN(C(C)C)CC3)nc(C3CCCCC3)nc2cc1OCCCN1CCCC1` stands “inactive”. As for `N[C@@H]1C[C@H]1c1cc(F)cc(F)c1OCc1ccccc1`, the outcome in the assay on MM1.S and in the assay with KMS-12-BM was inactive.

These data come from ChEMBL document CHEMBL5712901, “DOT1L inhibition blocks multiple myeloma cell proliferation by suppressing IRF4-MYC signaling” (2019).
